Screens (PubChem BioAssay)
Hits are enriched below; roughly 3.1% of the tested compounds scored in any of these assays.
Calb FLC – C. albicans growth modulation with fluconazole. C. albicans CaCi-2 (fluconazole-resistant clinical isolate) + fluconazole, Alamar Blue growth, 48 h. growth inhibition, % (test concentration not listed). 0.57% of 300,000 active. AID 1979;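 active = growth inhibition above about 58% in most replicates, limit read from the data, passing the limit was not always enough; inconclusive = exactly half the replicates above a set limit; inactive = most replicates below a set limit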;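 note: all wells also contain fluconazole at 8 µg/ml as a sub-toxic cotreatment; 0% = median of DMSO wells and 100% = median of geldanamycin control wells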
T cruzi inh – blocks replication of Trypanosoma cruzi; T. cruzi beta-gal in NIH3T3, luminescence, 90 h; inhibition, % (test concentration not listed); 1.4% of 300,000 active;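 active = mean inhibition across valid replicates above about 55%, limit read from the data; inconclusive = mean below that limit but half or more replicates reach it; inactive = mean below it, under half of replicates reach it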;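 note: signal also drops with host cell toxicity which is not excluded here; 0% = plate median of DMSO wells and 100% = zero luminescence signal; higher percent means less beta-gal luminescence so fewer parasites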
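compound dosing = single 50 nL compound addition per well in DMSO | material = NIH/3T3 host cells with β-galactosidase reporter T. cruzi | input = 5,000 host fibroblasts per well | timing = ≥90 h infection period, 3 h prior cell attachment | read-out basis = percent inhibition of parasite-derived β-gal signal | detection = GalScreen β-gal luminescence, detergent lysis, 60 min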
CSC inhib – cancer stem cell inhibition | AID 2717 | cancer stem cell-like cells viability, luminescence | 1.1% of 300,000 active | inhibition, % at 7.5 µM; in the data active = inhibition above about 75%; inconclusive = no clear call, values can overlap the other calls; tested in HMLE shEcad cells
Beta apoptosis – blocks beta cell apoptosis | INS-1E cytokine-induced death, ATP luminescence, 48 h; percent of positive-control rescue, neutral wells zero | 0.8% of 300,000 active | protection from apoptosis, % (test concentration not listed) | AID 435005;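 active = Every replicate reaches about 75%, or at least half do and their mean reaches it too, limit read from the data; inconclusive = At least half of replicates reach the limit but their mean does not; inactive = Under half of replicates reach the limit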;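 note: 0% = cytokine-treated negative control wells and 100% = positive control rescue; higher means more ATP so stronger rescue from cytokine killing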
TAG inh – reduces triacylglycerol accumulation in H9c2 cells | Nile Red lipid (TAG) fluorescence; cells loaded with 200 µM oleic acid | inhibition, % at 12.5 µM | 0.66% of 230,000 active | AID 651582;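 active = pattern-corrected inhibition of lipid staining of at least 50% with the nuclear-stain viability signal not falling by more than 50%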;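 note: 0% = DMSO wells and 100% = triacsin C control wells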
Bfl-1 A1 inh – inhibitors of the anti-apoptotic protein A1, read as caspase activation | 0.066% of 330,000 active | MEF A1-2A-BIM cells, Caspase-Glo 3/7 luminescence, 3 h; percent of clofoctol response, vehicle zero | caspase activation, % (no concentration beside the values);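 active = over half of replicate activation scores above 10%, or exactly half above 10 with the replicate mean above 10; inconclusive = replicate mean below 10 yet half the replicates above 10; inactive = over half of replicates below 10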
The depositor's hits bear a star; ? = inconclusive; · = not tested or not shown; ! = a repeat was not active.

SMILES | Calb FLC | T cruzi inh | CSC inhib | Beta apoptosis | TAG inh | Bfl-1 A1 inh
c1ccc2c(c1)nc(NCc1ccc3c(c1)OCO3)n2CCN1CCOCC1 | -3 | 16 | -8 | -1 | 6 | 0
Cc1ccc(C(=O)Nc2ccc(C(=O)N/N=C/c3ccc(C)o3)cc2)cc1 | 3 | -2 | 0 | 5 | · | -1
Cc1nn(-c2ccccc2)c(C)c1/C=N/NC(=O)c1cc(-c2ccc(Cl)s2)[nH]n1 | 51 | 16 | 69 | -1 | · | -1
CCOc1ccccc1CNC(=O)Cn1ccc2cc(S(=O)(=O)N3CCC(C)CC3)ccc21 | -8 | 24 | 64 | 12 | · | 0
O=C(Nc1cc(Cl)ccc1-n1cncn1)c1cccc(S(=O)(=O)N2CCOCC2)c1 | · | · | -6 | 1 | 18 | 0
Cc1cc2oc(=O)cc(CN3CCN(C/C=C/c4ccccc4)CC3)c2cc1O | -30 | 55* | -7 | 12 | · | 2
COc1ccc(S(=O)(=O)N2CCN(C(=O)CCCN3C(=O)NC4(CCCC4)C3=O)CC2)cc1 | · | · | · | · | 3 | ·
COC(=O)c1ccc2c(c1O)C(=O)c1ccccc1C2=O | 1 | -14 | 96* | 16 | 21 | -6
O=C(NC1CCCC1)C(c1ccncc1)N(CCCN1CCOCC1)C(=O)c1ccc(-c2ccccc2)[nH]1 (stereo not given) | 0 | 35 | -2 | 3 | -3 | 0
CCn1cc(C(=O)O)c(=O)c2cnc(N3CCN(C(=S)NC(=O)c4ccc(Cl)cc4)CC3)nc21 | 1 | 4 | 4 | -8 | · | -1
COc1ccc2[nH]c(C(O)(Cc3cccnc3)Cc3cccnc3)cc2c1 | 20 | 57* | 3 | -1 | · | 0
O=[N+]([O-])c1cc(CN2CCN(c3ccccc3)CC2)c(O)c2ncccc12 | 100* | 58* | -5 | 95* | 37 | 0
CC(=O)N1N=C(c2ccc(Cl)cc2)CC1c1ccc([N+](=O)[O-])cc1 (stereo not given) | -1 | -6 | -15 | 0 | · | 1
CCOC(=O)c1c(CSc2ccccc2)n(C)c2cc(Br)c(O)c(CN(C)C)c12 | -10 | 19 | 9 | -4 | 19 | 0
CCN(CC)CCOCCOc1cc(C)c(Cl)c(C)c1 | -11 | 64* | 89* | -3 | · | -1
COc1ccc(Cl)cc1NS(=O)(=O)c1cccc(C(=O)NCCCN2CCCC2=O)c1 | -1 | -3 | -3 | -4 | 12 | 1
NS(=O)(=O)c1cccc(NC(=O)COC(=O)CN2C(=O)c3ccccc3C2=O)c1 | · | · | · | -1 | 1 | 0
COc1ccc(N2CC(C(=O)Nc3nc4ccc(F)cc4s3)CC2=O)c(OC)c1 (stereo not given) | 3 | -2 | -11 | -7 | 2 | 1
CC(C)CN(C(=O)c1ccc([N+](=O)[O-])s1)c1c(N)n(Cc2ccccc2)c(=O)[nH]c1=O | · | 64* | -1 | 1 | -4 | 0
COc1ccc(-c2csc(NNC3=NCCCCC3)n2)cc1 | -19 | 51 | 3 | -8 | · | 0
Cc1nc(N2CCCCC2)c2c(C)c(C(=O)Nc3cccc(C(F)(F)F)c3)sc2n1 | 22 | 65* | · | 27 | · | 0
COc1ccc(/C(C)=N/N2C(=O)c3ccccc3NC2c2ccc(O)c(OC)c2)cc1 (stereo not given) | -2 | -12 | -7 | -1 | · | -2
CNC(=S)N1N=C(c2ccc(Br)cc2)CC1c1ccc(Br)cc1 (stereo not given) | -12 | 78* | 2 | · | · | 0
CC(C)(C)OC(=O)NCCCC[C@H](NC(=O)c1nc[nH]c1C(=O)NC(c1ccccc1)c1ccccc1)C(=O)OC(C)(C)C | -2 | 56* | 35 | 24 | 3 | -1
CCN(CC)CCN1C(=O)Cn2c(C)c(C)c3cccc1c32 | ? | 69*! | 39 | -1 | 11 | 2
SMILES | Calb FLC | T cruzi inh | CSC inhib | Beta apoptosis | TAG inh | Bfl-1 A1 inh
CCN1CCN(c2ccc(S(=O)(=O)N3CCOCC3)cc2NC(=O)CCOc2ccccc2)CC1 | -5 | 56* | -4 | -5 | 3 | 1
CSc1ccc(CCNC(=O)c2cc(-c3ccccc3)c(N3CCOCC3)s2)cc1 | -3 | 27 | 10 | 12 | · | -1
Cn1cc(C(=O)N/N=C/c2c(O)ccc3ccccc23)ccc1=O | 36 | 37 | 94* | 93* | 26 | 0
COc1ccc(-c2cc(-c3ccccc3)nc(SCC(=O)Nc3nccs3)c2C#N)cc1 | 7 | 33 | -6 | 6 | 39 | -2
COCCNc1nc(-c2ccccc2CO)c2sc(-c3ccccc3)cc2n1 | · | · | · | · | 50* | ·
CCOc1ccccc1C1c2[nH]c3ccccc3c2C[C@H]2C(=O)N(C3CCN(Cc4ccccc4)CC3)CC(=O)N12 (stereo not given in full) | 4 | 62* | 8 | 7 | · | 0
NCC12CC3CC(C1)CC(c1ccc(Cl)cc1)(C3)C2 | ? | 64* | 1 | 0 | 47 | 0
CCCCCCC(=O)Nc1nc(C)c(-c2csc(Nc3cc(OC)ccc3OC)n2)s1 | -6 | 16 | 2 | -4 | 43 | 0
COc1cc(Nc2ccc(C)cc2)c([N+](=O)[O-])nc1[N+](=O)[O-] | 28 | 60* | ? | 50 | · | 1
COc1ccc(-c2cnc(N)nc2-c2ccc(OCc3ccccc3)cc2O)cc1 | 10 | 58* | 30 | -2 | 5 | 0
COc1ccc(C(=O)OCC(=O)Nc2cccc(S(=O)(=O)NC3=NCCCCC3)c2)cc1[N+](=O)[O-] | · | · | · | · | 11 | ·
CCCCCCCCn1c2c(c(=N)c3ccccc31)CCC2 | ? | 60* | · | · | · | ·
Cc1ccc(-c2cc(C(=O)N3N=C(C(F)F)CC3(O)C(F)F)c3ccccc3n2)cc1C (stereo not given) | 6 | 64* | 98* | 7 | · | 0
O=[N+]([O-])c1cccc(C2NCC(c3ccccc3Cl)c3c2[nH]c2ccccc32)c1 (stereo not given) | -5 | 45 | 131* | 9 | 9 | 0
CCCCCCCCCCCCCCCC[n+]1ccccc1 | · | · | · | · | 54*! | ·
N#Cc1ccc(-c2nc3cc(Cl)ccc3c(=O)n2O)cc1 | 101* | -11 | 22 | 0 | · | -1
COc1cccc(S(=O)(=O)NCc2ccc(C(=O)Nc3cccc(Cl)c3)cc2)c1 | 36 | · | 99* | 10 | 42 | 0
O=[N+]([O-])c1ccc(-c2ccc(C=Nc3cccc4ccccc34)o2)cc1 | -5 | -13 | 11 | 2 | · | -1
O=C(Nc1ccccc1N1CCOCC1)c1cc(F)cc(F)c1 | 97* | -13 | -2 | -5 | -9 | 1
Cc1ccc(Nc2nc(-c3sc(C)nc3C)cs2)cc1 | 3 | 6 | 63 | 44 | · | 0
COc1ccc(-c2nc(Cn3c(SCc4cccc(F)c4)nc4ccncc43)c(C)o2)cc1OC | 2 | 18 | 82* | 21 | -1 | 0
